Measured values taken from ChEMBL document CHEMBL1133060, “N-(indol-3-ylglyoxylyl)piperidines: high affinity agonists of human GABA-A receptors containing the alpha1 subunit” (Bioorg Med Chem Lett, 2000).

Key:
[1] = target: T1, GABA-A receptor; alpha-3/beta-3/gamma-2 (Homo sapiens, UniProt P18507+P28472+P34903); experiment: Binding affinity evaluated by ability to displace [3H]Ro-151788 from recombinant human Gamma-aminobutyric acid A receptor alpha-3-beta-3-gamma-2 expressed in L(tk-)cells; format: cell-based
T1 sequence (P18507 whole entry): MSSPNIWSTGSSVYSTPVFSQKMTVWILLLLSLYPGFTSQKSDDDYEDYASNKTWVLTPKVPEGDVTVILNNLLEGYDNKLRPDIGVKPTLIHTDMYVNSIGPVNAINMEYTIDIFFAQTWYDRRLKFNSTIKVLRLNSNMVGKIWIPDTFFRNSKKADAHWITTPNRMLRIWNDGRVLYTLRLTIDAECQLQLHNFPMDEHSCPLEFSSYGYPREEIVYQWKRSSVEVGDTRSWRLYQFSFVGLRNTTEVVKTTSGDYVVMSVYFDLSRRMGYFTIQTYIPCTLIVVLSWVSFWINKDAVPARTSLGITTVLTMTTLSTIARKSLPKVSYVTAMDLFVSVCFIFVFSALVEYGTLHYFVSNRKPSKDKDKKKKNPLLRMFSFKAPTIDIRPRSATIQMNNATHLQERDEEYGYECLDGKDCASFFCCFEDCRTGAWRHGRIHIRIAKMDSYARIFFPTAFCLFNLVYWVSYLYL
T1 sequence (P28472 whole entry): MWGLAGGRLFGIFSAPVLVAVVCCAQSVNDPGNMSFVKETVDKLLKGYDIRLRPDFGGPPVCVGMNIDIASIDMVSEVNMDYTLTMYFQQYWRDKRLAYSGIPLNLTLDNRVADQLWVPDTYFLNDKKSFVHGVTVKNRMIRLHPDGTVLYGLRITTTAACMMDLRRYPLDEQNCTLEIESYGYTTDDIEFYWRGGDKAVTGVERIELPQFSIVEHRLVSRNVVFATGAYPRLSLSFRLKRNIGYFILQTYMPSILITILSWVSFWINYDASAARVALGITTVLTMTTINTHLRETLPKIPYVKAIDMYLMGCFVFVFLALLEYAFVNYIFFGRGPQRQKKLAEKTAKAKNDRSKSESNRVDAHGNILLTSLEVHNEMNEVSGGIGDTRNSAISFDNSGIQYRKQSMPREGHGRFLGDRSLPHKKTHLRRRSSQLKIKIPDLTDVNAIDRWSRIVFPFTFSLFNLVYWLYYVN
T1 sequence (P34903 whole entry): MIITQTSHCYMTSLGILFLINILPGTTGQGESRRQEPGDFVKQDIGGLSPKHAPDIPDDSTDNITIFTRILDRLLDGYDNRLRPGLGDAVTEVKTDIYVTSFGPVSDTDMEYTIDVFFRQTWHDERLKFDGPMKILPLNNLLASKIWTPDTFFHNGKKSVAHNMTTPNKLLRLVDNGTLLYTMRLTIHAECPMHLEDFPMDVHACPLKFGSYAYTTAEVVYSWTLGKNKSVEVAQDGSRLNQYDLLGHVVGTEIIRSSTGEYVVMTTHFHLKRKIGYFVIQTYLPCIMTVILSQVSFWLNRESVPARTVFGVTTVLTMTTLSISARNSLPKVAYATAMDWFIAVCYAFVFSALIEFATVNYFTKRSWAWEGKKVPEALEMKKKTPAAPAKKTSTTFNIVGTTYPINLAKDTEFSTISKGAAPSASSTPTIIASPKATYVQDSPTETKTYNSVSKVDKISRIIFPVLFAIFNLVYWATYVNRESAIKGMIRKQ

[2] = target: T2, GABA-A receptor; alpha-2/beta-3/gamma-2 (Homo sapiens, UniProt P18507+P28472+P47869); experiment: Binding affinity evaluated by ability to displace [3H]-Ro-15-1788 from recombinant human Gamma-aminobutyric acid A receptor alpha-2-beta-3-gamma-2 expressed in L(tk-)cells; format: cell-based
T2 sequence (P18507 whole entry): T1 sequence (P18507 whole entry)
T2 sequence (P28472 whole entry): T1 sequence (P28472 whole entry)
T2 sequence (P47869 whole entry): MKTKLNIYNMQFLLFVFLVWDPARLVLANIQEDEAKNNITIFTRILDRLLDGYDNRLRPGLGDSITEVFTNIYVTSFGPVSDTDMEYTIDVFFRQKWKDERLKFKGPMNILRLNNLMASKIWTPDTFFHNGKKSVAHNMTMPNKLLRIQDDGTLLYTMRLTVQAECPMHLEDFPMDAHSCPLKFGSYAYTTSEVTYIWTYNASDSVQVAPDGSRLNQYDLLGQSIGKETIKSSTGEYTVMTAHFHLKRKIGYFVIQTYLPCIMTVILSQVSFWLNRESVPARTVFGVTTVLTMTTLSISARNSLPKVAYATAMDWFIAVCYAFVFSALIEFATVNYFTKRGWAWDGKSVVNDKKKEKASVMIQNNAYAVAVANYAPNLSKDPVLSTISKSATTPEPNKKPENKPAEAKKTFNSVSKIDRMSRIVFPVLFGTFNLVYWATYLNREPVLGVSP

[3] = target: T3, GABA-A receptor; alpha-1/beta-2/gamma-2 (Homo sapiens, UniProt P14867+P18507+P47870); experiment: Binding affinity evaluated by ability to displace [3H]Ro-151788 from recombinant human Gamma-aminobutyric acid A receptor alpha-1-beta-2-gamma-2 expressed in L(tk-)cells; format: cell-based
T3 sequence (P14867 whole entry): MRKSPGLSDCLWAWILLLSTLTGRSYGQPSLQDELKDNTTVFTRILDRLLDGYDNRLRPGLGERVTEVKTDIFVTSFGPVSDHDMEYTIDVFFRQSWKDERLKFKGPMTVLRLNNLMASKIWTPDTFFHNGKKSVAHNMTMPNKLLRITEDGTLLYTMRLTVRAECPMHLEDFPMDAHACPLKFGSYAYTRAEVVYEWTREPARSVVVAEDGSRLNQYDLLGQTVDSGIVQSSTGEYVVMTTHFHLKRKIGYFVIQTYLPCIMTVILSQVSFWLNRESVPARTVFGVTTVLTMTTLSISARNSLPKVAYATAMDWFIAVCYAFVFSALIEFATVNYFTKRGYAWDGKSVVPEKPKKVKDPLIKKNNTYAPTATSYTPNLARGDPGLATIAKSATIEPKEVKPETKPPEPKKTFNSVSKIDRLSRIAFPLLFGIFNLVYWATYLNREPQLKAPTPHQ
T3 sequence (P47870 whole entry): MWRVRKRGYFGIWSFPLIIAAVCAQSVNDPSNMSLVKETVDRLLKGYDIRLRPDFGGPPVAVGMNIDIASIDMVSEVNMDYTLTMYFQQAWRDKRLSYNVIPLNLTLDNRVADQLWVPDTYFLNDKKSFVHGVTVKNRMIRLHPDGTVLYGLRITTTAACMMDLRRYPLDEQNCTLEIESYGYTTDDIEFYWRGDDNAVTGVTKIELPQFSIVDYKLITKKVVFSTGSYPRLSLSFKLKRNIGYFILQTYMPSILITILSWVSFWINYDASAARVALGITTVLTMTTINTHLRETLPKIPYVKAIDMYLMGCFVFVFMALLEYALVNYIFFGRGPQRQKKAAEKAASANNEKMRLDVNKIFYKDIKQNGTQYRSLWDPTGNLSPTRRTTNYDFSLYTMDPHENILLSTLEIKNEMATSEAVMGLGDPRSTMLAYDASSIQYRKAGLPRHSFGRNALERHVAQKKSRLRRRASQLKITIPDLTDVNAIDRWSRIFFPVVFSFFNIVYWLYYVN
T3 sequence (P18507 whole entry): T1 sequence (P18507 whole entry)

[4] = target: T4, GABA-A receptor; alpha-1/beta-2/gamma-2 (Homo sapiens) (UniProt P14867+P47870+P18507); experiment: Ability to affect GABA-induced chloride current in Xenopus oocytes transiently expressing human GABA-A alpha-1-beta-2-gamma-2 receptors using two-electrode voltage-clamp electrophysiology at test concentration of 30 uM; format: functional, cell-based; conditions: Oocyte
In short: (§1)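 The GABA EC20 (concentration giving 20% of maximal GABA current) was determined separately for each oocyte, range 4–30 μM. Compound was then coapplied with GABA at that EC20 to measure modulation of the current. Mean ± SEM, n = 3-5.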

[5] = target: T4, GABA-A receptor; alpha-1/beta-2/gamma-2 (Homo sapiens); experiment: Ability to affect GABA-induced chloride current in Xenopus oocytes transiently expressing human GABA-A alpha-1-beta-2-gamma-2 receptors using two-electrode voltage-clamp electrophysiology at test concentration of 3 uM; format: functional, cell-based; conditions: Oocyte; in short: as §1

| Ki [1] | Ki [2] | Ki [3] | Efficacy [4] | Efficacy [5] | Structure (SMILES) |
| --- | --- | --- | --- | --- | --- |
| 960 nM | 830 nM | 440 nM | – | – | O=C(C(=O)N1CCCC1Cc1ccccc1)c1c[nH]c2ccccc12 (centres undefined) |
| 23 nM | 22 nM | 14 nM | – | – | CCOC(=O)[C@@H]1C[C@H](C(=O)OCC)CN(C(=O)C(=O)c2c[nH]c3ccccc23)C1 |
| 720 nM | 680 nM | 380 nM | – | – | O=C(C(=O)N1CCc2ccccc2C1)c1c[nH]c2ccccc12 |
| 91 nM | 180 nM | 77 nM | – | – | O=C(C(=O)N1CCCC(C(=O)OCc2ccccc2)C1)c1c[nH]c2ccccc12 (centres undefined) |
| 1500 nM | 970 nM | 300 nM | – | – | O=C(C(=O)N1CCCC(C(=O)NCc2ccccc2)C1)c1c[nH]c2ccccc12 (centres undefined) |
| 570 nM | 430 nM | 890 nM | 28% | – | CCOC(=O)CC1CCCN1C(=O)C(=O)c1c[nH]c2ccccc12 (centres undefined) |
| 990 nM | 390 nM | 880 nM | – | – | CCOC(=O)C1CCCN(C(=O)C(=O)c2c[nH]c3ccccc23)C1 (centres undefined) |
| 96 nM | 40 nM | 14 nM | – | – | CN(Cc1ccccc1)C(=O)C1CCCN(C(=O)C(=O)c2c[nH]c3ccccc23)C1 (centres undefined) |
| 19000 nM | 1300 nM | 200 nM | – | 64% | O=C(C(=O)N1Cc2ccccc2C1)c1c[nH]c2ccccc12 |
| 670 nM | 250 nM | 140 nM | – | – | CN(Cc1ccccc1)C(=O)[C@H]1CCCN(C(=O)C(=O)c2c[nH]c3ccccc23)C1 |
| 250 nM | 200 nM | 400 nM | – | – | CCOC(=O)[C@@H]1C[C@@H](C(=O)OCC)CN(C(=O)C(=O)c2c[nH]c3ccccc23)C1 |
| 500 nM | 440 nM | 510 nM | – | – | CCOC(=O)CC1CCCN1C(=O)C(=O)c1c[nH]c2c(C)cccc12 (centres undefined) |
| 50 nM | 19 nM | 7.3 nM | – | – | CN(Cc1ccccc1)C(=O)[C@@H]1CCCN(C(=O)C(=O)c2c[nH]c3ccccc23)C1 |
| 320 nM | 270 nM | 460 nM | – | – | CCOC(=O)CC1CCCN1C(=O)C(=O)c1c[nH]c2c(OC)cccc12 (centres undefined) |
